According to ChEMBL document CHEMBL1139853, “Anxiolytic effects of erythrinian alkaloids from Erythrina mulungu” (2007):
Activity calls are given as the source filed them. The calls are words filed in the database; no cut-off is given here.

How the values were obtained:
Mus musculus [1] = experiment: Locomotor activity in Swiss mouse measured as number of crossings in the arena test at 3 mg/kg, po; assay type: functional
In short: (§1)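 Male Swiss mice (25-35 g, naive) given the test agent orally at 3-10 mg/kg as a saline suspension, 30 min before testing. Saline po served as vehicle; diazepam 2 mg/kg ip (saline + 2% Tween 80) was the reference. Arena locomotor test scoring crossings and rearings; mean ± SEM reported.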

Mus musculus [2] = experiment: Locomotor activity in Swiss mouse measured as number of rearings in the arena test at 3 mg/kg, po; assay type: functional; in short: as §1
Mus musculus [3] = experiment: Locomotor activity in Swiss mouse measured as number of crossings in the arena test at 10 mg/kg, po; assay type: functional; in short: as §1
Mus musculus [4] = experiment: Locomotor activity in Swiss mouse measured as number of rearings in the arena test at 10 mg/kg, po; assay type: functional; in short: as §1
Mus musculus [5] = experiment: Antianxiolytic activity in Swiss mouse assessed as reduction of latency to leave the enclosed arm by elevated T maze test at 10 mg/kg, po; assay type: functional, organism-based; set-up: dose 10 mg/kg
In short: (§2)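 Male Swiss mice, 25-35 g, experimentally naive, group-housed 10 per cage on a 12 h light cycle at 23 ± 1 °C/55 ± 5% humidity. Test agent suspended in saline (NaCl 0.9%) and given orally (3-10 mg/kg) 30 min before the session; vehicle saline po; diazepam reference 2 mg/kg ip in saline + 2% Tween 80. Elevated T-maze 38.5 cm above the floor, three 30 cm × 5 cm arms. One-way ANOVA followed by Duncan's test.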

Mus musculus [6] = experiment: Antianxiolytic activity in Swiss mouse assessed as reduction of latency to leave the enclosed arm by elevated T maze test at 3 mg/kg, po; assay type: functional, organism-based; set-up: dose 3 mg/kg; in short: as §2
Mus musculus [7] = experiment: Antianxiolytic activity in Swiss mouse assessed as impairment of inhibitory avoidance task by elevated T-maze test at 3 mg/kg, po; assay type: functional, organism-based; set-up: dose 3 mg/kg
In short: (§3)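 Naive male Swiss mice (25-35 g) received alkaloid suspended in saline (NaCl 0.9%) orally (3-10 mg/kg range) 30 min before testing, with saline vehicle controls. Inhibitory avoidance latency to leave the enclosed arm was measured in an elevated T-maze (38.5 cm high; three 30 cm × 5 cm arms). Analysis was one-way ANOVA followed by Duncan's test.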

Mus musculus [8] = experiment: Antianxiolytic activity in Swiss mouse assessed as impairment of inhibitory avoidance task by elevated T-maze test at 10 mg/kg, po; assay type: functional, organism-based; set-up: dose 10 mg/kg; in short: as §3
Mus musculus [9] = experiment: Antianxiolytic activity in Swiss mouse assessed as effect on latency to leave the open arm by elevated T maze test at 10 mg/kg; assay type: functional, organism-based; set-up: dose 10 mg/kg; in short: as §2
Mus musculus [10] = experiment: Antianxiolytic activity in Swiss mouse assessed as effect on latency to leave the open arm by elevated T maze test at 2 mg/kg, ip; assay type: functional, organism-based; set-up: dose 2 mg/kg
In short: (§4)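 Male Swiss mice (25-35 g, naive), group-housed on a 12 h light cycle. Diazepam was suspended in saline + 2% Tween 80 and given ip 30 min before the session. Elevated T-maze raised 38.5 cm above the floor, with three 30 cm × 5 cm arms; arm-exit latencies were recorded. Analysis was one-way ANOVA with Duncan's post hoc test.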

Mus musculus [11] = experiment: Antianxiolytic activity in Swiss mouse assessed as reduction of latency to leave the enclosed arm by elevated T maze test at 2 mg/kg, ip; assay type: functional, organism-based; set-up: dose 2 mg/kg; in short: as §4

SMILES	Activity (Mus musculus [1])	Activity (Mus musculus [2])	Activity (Mus musculus [3])	Activity (Mus musculus [4])	Activity (Mus musculus [5])	Activity (Mus musculus [6])	Activity (Mus musculus [7])	Activity (Mus musculus [8])	Activity (Mus musculus [9])	Activity (Mus musculus [10])	Activity (Mus musculus [11])
COc1cc2c(cc1OC)[C@]13C[C@@H](O)C=CC1=CCN3CC2	157.33	37.07	157.93	31.71	Active	Active	–	–	–	–	–
COc1cc2c(cc1OC)[C@]13C[C@@H](OC)C=CC1=CCN3C[C@H]2O	135.3	29.6	159	29.63	–	–	Active	Active	–	–	–
COc1cc2c(cc1OC)[C@]13C[C@@H](O)C=CC1=CCN3C[C@H]2O	158.5	27.7	126.56	22.44	Active	–	–	–	inactive	–	–
CN1C(=O)CN=C(c2ccccc2)c2cc(Cl)ccc21	–	–	–	–	Active	–	Active	Active	–	inactive	Active
